Assay results from paper PMC6032921 (Acta Physiologica (Oxford, England), 2018).
One block for each molecule: values may come before it.

Legend:
[1] = list of hypothermia‐inducing TRPV1 antagonists; cited from earlier work
TRPV1 [2] = conditions: cited from earlier work
rats [3] = conditions: cited from earlier work
rat TRPV1 channels [4] = target: T1, rat TRPV1 channels (Rattus norvegicus, UniProt O35433); experiment: ^45Ca^2+ uptake assay with scintillation counter, CHO cells expressing rat TRPV1; assay type: cell-based; conditions: pH 5.0
T1 sequence (O35433 whole entry): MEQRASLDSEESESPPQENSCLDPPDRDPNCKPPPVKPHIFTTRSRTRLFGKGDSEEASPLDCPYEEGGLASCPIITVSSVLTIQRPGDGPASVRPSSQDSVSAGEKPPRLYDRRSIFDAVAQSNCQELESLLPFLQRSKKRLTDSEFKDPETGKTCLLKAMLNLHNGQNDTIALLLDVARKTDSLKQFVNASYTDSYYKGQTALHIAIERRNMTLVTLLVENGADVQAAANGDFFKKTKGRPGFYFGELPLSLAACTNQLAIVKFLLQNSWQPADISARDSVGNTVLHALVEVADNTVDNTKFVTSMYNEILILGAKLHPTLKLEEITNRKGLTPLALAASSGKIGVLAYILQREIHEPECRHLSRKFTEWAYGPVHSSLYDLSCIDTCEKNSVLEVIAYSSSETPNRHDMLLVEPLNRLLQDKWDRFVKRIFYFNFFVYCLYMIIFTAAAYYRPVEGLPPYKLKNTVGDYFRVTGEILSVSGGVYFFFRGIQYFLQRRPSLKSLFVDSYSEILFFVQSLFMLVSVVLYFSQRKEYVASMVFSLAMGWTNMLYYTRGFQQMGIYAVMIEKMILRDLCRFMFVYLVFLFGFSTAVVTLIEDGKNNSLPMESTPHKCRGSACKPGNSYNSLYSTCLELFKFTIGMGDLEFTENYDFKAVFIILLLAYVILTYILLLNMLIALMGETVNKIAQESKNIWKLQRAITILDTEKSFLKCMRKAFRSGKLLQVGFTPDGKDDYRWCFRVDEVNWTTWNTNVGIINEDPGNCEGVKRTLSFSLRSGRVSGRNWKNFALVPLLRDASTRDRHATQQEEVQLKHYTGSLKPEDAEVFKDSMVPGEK
Summary of the method: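 CHO cells stably expressing rat TRPV1 were seeded 2 days before the assay (20,000 cells/well). Cells were exposed for 2 min at room temperature to test compound (200 pmol L⁻¹ to 4 μmol L⁻¹) with capsaicin (500 nmol L⁻¹) in HBSS pH 7.4 with BSA and HEPES, or with compound in MES buffer pH 5.0 with 30 mmol L⁻¹ HEPES. ⁴⁵Ca²⁺ (10 μCi mL⁻¹ final) was added for 2 min, cells were washed, and uptake was measured by scintillation counting.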

Trpv1 ^+/+ mice [5] = experiment: Abdominal T b in Trpv1 +/+ mice, telemetry, i.g. gavage; assay type: in vivo, mouse; conditions: 30 mg kg^−1 i.g., at 140 minutes
Trpv1 ^−/− mice [6] = experiment: Abdominal T b in Trpv1 −/− mice, telemetry, i.g. gavage; assay type: in vivo, mouse; conditions: 30 mg kg^−1 i.g.
Trpv1 ^+/+ mice [7] = experiment: Abdominal T b in Trpv1 +/+ mice, telemetry, i.p. catheter; assay type: in vivo, mouse; conditions: 10 mg kg^−1 i.p.
Summary of the method: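 Mice of both sexes (18‐27 g) were habituated to wire‐mesh confiners for 8 days. Under ketamine‐xylazine they were implanted intraperitoneally with a telemetry transmitter and a saline‐filled catheter, and tested 3‐6 days later. Test compound (0.75 mg mL⁻¹ in saline with 5% Tween‐80, warmed to 37°C) was given as a 10 mg kg⁻¹ bolus (~13 mL kg⁻¹) via the catheter, versus vehicle. Abdominal T_b was analysed by 2‐way ANOVA with Fisher's LSD.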

Trpv1 ^−/− mice [8] = experiment: Abdominal T b in Trpv1 −/− mice, telemetry, i.p. catheter; assay type: in vivo, mouse; conditions: 10 mg kg^−1 i.p.
TRPV1 [9] = conditions: cited from earlier work; for effect on TRPV1 activation by protons in vitro: ref Lehto et al 16
rat TRPV1 channels [10] = target: T1, rat TRPV1 channels; conditions: cited from earlier work
human TRPV1 channels = human TRPV1 channels (Homo sapiens, UniProt Q8NER1); conditions: cited from earlier work
human TRPV1 channels, sequence (Q8NER1 whole entry): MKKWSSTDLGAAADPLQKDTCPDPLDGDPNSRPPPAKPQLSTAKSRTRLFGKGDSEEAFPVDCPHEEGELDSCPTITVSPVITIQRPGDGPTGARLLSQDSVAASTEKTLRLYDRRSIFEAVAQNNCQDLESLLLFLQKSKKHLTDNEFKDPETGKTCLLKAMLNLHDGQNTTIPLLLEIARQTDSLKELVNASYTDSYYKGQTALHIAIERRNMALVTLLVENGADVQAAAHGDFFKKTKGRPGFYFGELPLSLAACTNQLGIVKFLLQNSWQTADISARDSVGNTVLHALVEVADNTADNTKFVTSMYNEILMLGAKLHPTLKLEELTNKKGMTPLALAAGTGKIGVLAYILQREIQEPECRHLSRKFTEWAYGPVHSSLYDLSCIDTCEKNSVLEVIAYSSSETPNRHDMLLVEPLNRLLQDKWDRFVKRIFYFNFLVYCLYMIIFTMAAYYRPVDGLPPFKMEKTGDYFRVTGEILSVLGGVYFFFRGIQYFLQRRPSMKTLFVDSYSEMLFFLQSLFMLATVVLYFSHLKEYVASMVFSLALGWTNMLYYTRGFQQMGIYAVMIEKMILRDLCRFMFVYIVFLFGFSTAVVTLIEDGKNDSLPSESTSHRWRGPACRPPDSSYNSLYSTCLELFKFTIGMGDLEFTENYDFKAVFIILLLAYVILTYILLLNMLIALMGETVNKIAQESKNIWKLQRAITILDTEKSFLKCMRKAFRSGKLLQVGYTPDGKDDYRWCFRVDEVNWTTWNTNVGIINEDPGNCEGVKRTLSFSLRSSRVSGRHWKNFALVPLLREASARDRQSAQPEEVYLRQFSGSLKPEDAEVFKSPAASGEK

corneal TRPV1 channels = corneal TRPV1 channels (Rattus norvegicus, UniProt O35433); experiment: Eye‐wiping test after intra‐abdominal RTX desensitization; assay type: in vivo; conditions: rats desensitized with RTX 20 μg kg^−1 i.p.
corneal TRPV1 channels, sequence (O35433 whole entry): as the sequence (O35433 whole entry) above
Summary of the method: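 This test was done 6‐16 days after i.p. RTX (20 μg kg⁻¹) or vehicle pre‐treatment of rats. Counts were compared between desensitized and sham‐desensitized rats by […] 2‐tailed Student's t test.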

humans = conditions: clinical trial in humans; cited from earlier work
rats [11] = conditions: rat models of inflammatory pain and heat hyperalgesia; cited from earlier work

Compound: C=C(C)[C@]12C[C@@H](C)[C@@]34O[C@](Cc5ccccc5)(O[C@@H]1[C@@H]3C=C(COC(=O)Cc1cc(I)c(O)c(OC)c1)C[C@]1(O)C(=O)C(C)=C[C@@H]41)O2 [5′‐I‐RTX, 5′‐iodo‐resiniferatoxin]
effect on deep body temperature (T b) [1]: cause hypothermia | TRPV1 agonistic or capsaicin‐potentiating activity (TRPV1 [2]): partial agonists

Compound: O=C(/C=C/c1ccc(C(F)(F)F)nc1N1CCCCC1)Nc1cccc2c1CC(O)CC2 (centres unmarked) [AMG0347]
effect on deep T b in rats (rats [3]): increase deep T b in rats

effect on ^45Ca^2+ influx in the proton activation mode (rat TRPV1 channels [4]): concentration‐dependent potentiation
Compound: FC(F)(F)c1ccc(-c2cc(Nc3ccc4ncsc4c3)ncn2)c(NCC2CCCCC2)c1 [AMG7905]
biggest intertreatment difference in T b (hypothermia vs vehicle) (Trpv1 ^+/+ mice [5]): 7.8 °C | effect on T b (Trpv1 ^−/− mice [6]): did not cause hypothermia | drop in T b compared to vehicle (Trpv1 ^+/+ mice [7]): > 2 °C | effect on T b (Trpv1 ^−/− mice [8]): neither A‐1165901 nor AMG7905 had any effect on T b | effect on deep body temperature (T b) [1]: cause hypothermia | TRPV1 agonistic or capsaicin‐potentiating activity (TRPV1 [2]): showed no TRPV1 agonistic or capsaicin‐potentiating activity | effect on TRPV1 activation by protons in vitro (TRPV1 [9]): potentiated TRPV1 activation by protons in vitro

Compound: O=C(/C=C/c1ccc(C(F)(F)F)cc1N1CCCCC1)Nc1cccc2c1C[C@H](O)C2 [AMG8562, (R, E)‐N‐(2‐hydroxy‐2,3‐dihydro‐1H‐inden‐4‐yl)‐3‐(2‐(piperidin‐1‐yl)‐4‐(trifluoromethyl)phenyl)‐acrylamide]
effect on deep body temperature (T b) [1]: cause hypothermia | TRPV1 agonistic or capsaicin‐potentiating activity (TRPV1 [2]): showed no TRPV1 agonistic or capsaicin‐potentiating activity | effect on TRPV1 activation by protons in vitro (TRPV1 [9]): potentiated TRPV1 activation by protons in vitro

Compound: CC(=O)Nc1nc2c(Oc3cc(-c4ccc(C(F)(F)F)cc4)ncn3)cccc2s1 [AMG 517]
effect on deep T b in rats (rats [3]): increase deep T b in rats

Compound: O=C(NCc1ccc(C(F)(F)F)cc1)Nc1cccc2cnccc12 [A‐425619, 1‐isoquinolin‐5‐yl‐3‐(4‐trifluoromethyl‐benzyl)‐urea]
effect on deep body temperature (T b) [1]: cause hypothermia | TRPV1 agonistic or capsaicin‐potentiating activity (TRPV1 [2]): showed no TRPV1 agonistic or capsaicin‐potentiating activity

Compound: Cc1ccc(N2c3cccc(C(=O)Nc4ccc(OCC(F)(F)F)nc4)c3OC[C@@H]2CO)nc1 [JTS‐653, (3S)‐3‐(hydroxymethyl)‐4‐(5‐methylpyridin‐2‐yl)‐N‐[6‐(2,2,2‐trifluoroethoxy)pyridin‐3‐yl]‐3,4‐dihydro‐2H‐benzo[b][1,4]oxazine‐8‐carboxamide]
effect on T b in rats (rats [3]): cause hyperthermia in rats | effect on proton‐induced activation of TRPV1 (rat TRPV1 channels [10]): potently block proton‐induced activation | effect on proton‐induced activation of TRPV1 (human TRPV1 channels): potently block proton‐induced activation

Compound: CC(C)(C)c1ccc(CNC(=S)NCc2ccc(NS(C)(=O)=O)c(F)c2)cc1 [JYL1421]
effect on deep body temperature (T b) [1]: cause hypothermia | TRPV1 agonistic or capsaicin‐potentiating activity (TRPV1 [2]): showed no TRPV1 agonistic or capsaicin‐potentiating activity

Compound: C=C(C)[C@]12C[C@@H](C)[C@@]34O[C@](Cc5ccccc5)(O[C@@H]1[C@@H]3C=C(COC(=O)Cc1ccc(O)c(OC)c1)C[C@]1(O)C(=O)C(C)=C[C@@H]41)O2 [RTX, resiniferatoxin]
eye‐wiping response to topical RTX in desensitized vs sham‐desensitized rats (corneal TRPV1 channels): no meaningful difference

Compound: O=C(Nc1ccc(C(F)(F)F)cn1)N1CC=C(c2ncc([C@H](O)CO)cc2Cl)CC1 [V116517, 4‐[3‐chloro‐5‐[(1S)‐1,2‐dihydroxyethyl]‐2‐pyridyl]‐N‐[5‐(trifluoromethyl)‐2‐pyridyl]‐3,6‐dihydro‐2H‐pyridine‐1‐carboxamide]
effect on T b in rats (rats [3]): causing hyperthermia in rats | effect on TRPV1 activation by protons (TRPV1 [9]): potently blocking TRPV1 activation by protons | effect on T b in humans (humans): caused no hyperthermia

Compound: Oc1cc2c(cc1O)CN(C(=S)NCCc1ccc(Cl)cc1)CCC2 [capsazepine]
effect on T b in rats (rats [3]): does not affect T b in rats | effect on proton activation of TRPV1 (rat TRPV1 channels [10]): no allosteric effect on proton activation | efficacy in pain models (rats [11]): efficacious
